In ChEMBL document CHEMBL3612027, “Substrate-guided optimization of the syringolins yields potent proteasome inhibitors with activity against leukemia cell lines” (Bioorg Med Chem, 2015):

Tests used:
[1] = molecular target: T1, Proteasome Macropain subunit MB1 (Homo sapiens, UniProt P28074); assay: Inhibition of human 20S proteasome beta5 subunit using Suc-LLVY-AMC as substrate by fluorescence assay
T1 sequence (P28074 whole entry): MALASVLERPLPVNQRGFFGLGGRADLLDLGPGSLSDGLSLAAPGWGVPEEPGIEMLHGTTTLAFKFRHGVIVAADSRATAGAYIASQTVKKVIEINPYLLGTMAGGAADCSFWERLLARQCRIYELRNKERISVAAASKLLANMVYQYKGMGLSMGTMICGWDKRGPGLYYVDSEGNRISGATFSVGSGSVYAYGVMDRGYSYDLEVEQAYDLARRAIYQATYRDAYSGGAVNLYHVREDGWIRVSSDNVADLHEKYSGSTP

HL-60(TB) = assay: Cytotoxicity against human HL-60(TB) cells assessed as cell growth at 10 uM after 48 hrs relative to control; format: functional; settings: HL-60, 48 h, read-out: Activity
Method in brief: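 Run at the NCI as a single-dose screen: each compound at 10 micromolar across the 60-cancer-cell-line panel. Growth of each cell line in compound-containing media was expressed relative to negative-control cultures.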

A549 = assay: Cytotoxicity against human A549 cells assessed as cell growth at 10 uM after 48 hrs relative to control; format: functional; settings: A549, 48 h, read-out: Activity
Method in brief: (§1)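 Run at the National Cancer Institute as a single-dose screen across its 60-cell-line cancer panel. Compound was tested at 10 micromolar, and growth was expressed as a percentage of negative-control cultures.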

HOP-92 = assay: Cytotoxicity against human HOP92 cells assessed as cell growth at 10 uM after 48 hrs relative to control; format: functional; settings: HOP-92, 48 h, read-out: Activity; method in brief: as §1
NCI-H460 = assay: Cytotoxicity against human NCI-H460 cells assessed as cell growth at 10 uM after 48 hrs relative to control; format: functional; settings: NCI-H460, 48 h, read-out: Activity; method in brief: as §1
COLO 205 = assay: Cytotoxicity against human COLO205 cells assessed as cell growth at 10 uM after 48 hrs relative to control; format: functional; settings: COLO 205, 48 h, read-out: Activity; method in brief: as §1
HCT-15 = assay: Cytotoxicity against human HCT15 cells assessed as cell growth at 10 uM after 48 hrs relative to control; format: functional; settings: HCT-15, 48 h, read-out: Activity; method in brief: as §1
HT-29 = assay: Cytotoxicity against human HT-29 cells assessed as cell growth at 10 uM after 48 hrs relative to control; format: functional; settings: HT-29, 48 h, read-out: Activity; method in brief: as §1
KM12 = assay: Cytotoxicity against human KM12 cells assessed as cell growth at 10 uM after 48 hrs relative to control; format: functional; settings: KM12, 48 h, read-out: Activity; method in brief: as §1
SF-268 = assay: Cytotoxicity against human SF268 cells assessed as cell growth at 10 uM after 48 hrs relative to control; format: functional; settings: SF-268, 48 h, read-out: Activity; method in brief: as §1
SF-539 = assay: Cytotoxicity against human SF539 cells assessed as cell growth at 10 uM after 48 hrs relative to control; format: functional; settings: SF-539, 48 h, read-out: Activity; method in brief: as §1
SNB-75 = assay: Cytotoxicity against human SNB75 cells assessed as cell growth at 10 uM after 48 hrs relative to control; format: functional; settings: SNB-75, 48 h, read-out: Activity
Method in brief: (§2)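 Submitted to the National Cancer Institute for a single-dose screen at 10 micromolar against 60 cancer cell lines. Growth is expressed relative to negative-control cultures.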

MDA-MB-435 = assay: Cytotoxicity against human MDA-MB-435 cells assessed as cell growth at 10 uM after 48 hrs relative to control; format: functional; settings: MDA-MB-435, 48 h, read-out: Activity; method in brief: as §1
OVCAR-8 = assay: Cytotoxicity against human OVCAR8 cells assessed as cell growth at 10 uM after 48 hrs relative to control; format: functional; settings: OVCAR-8, 48 h, read-out: Activity; method in brief: as §1
NCI/ADR-RES = assay: Cytotoxicity against human NCI/ADR-RES cells assessed as cell growth at 10 uM after 48 hrs relative to control; format: functional; settings: read-out: Activity; method in brief: as §1
A498 = assay: Cytotoxicity against human A498 cells assessed as cell growth at 10 uM after 48 hrs relative to control; format: functional; settings: A498, 48 h, read-out: Activity; method in brief: as §1
SN12C = assay: Cytotoxicity against human SN12C cells assessed as cell growth at 10 uM after 48 hrs relative to control; format: functional; settings: read-out: Activity; method in brief: as §2
TK-10 = assay: Cytotoxicity against human TK10 cells assessed as cell growth at 10 uM after 48 hrs relative to control; format: functional; settings: TK-10, 48 h, read-out: Activity; method in brief: as §2
UO-31 = assay: Cytotoxicity against human UO31 cells assessed as cell growth at 10 uM after 48 hrs relative to control; format: functional; settings: UO-31, 48 h, read-out: Activity; method in brief: as §2
PC-3 = assay: Cytotoxicity against human PC3 cells assessed as cell growth at 10 uM after 48 hrs relative to control; format: functional; settings: PC-3, 48 h, read-out: Activity; method in brief: as §1
DU-145 = assay: Cytotoxicity against human DU145 cells assessed as cell growth at 10 uM after 48 hrs relative to control; format: functional; settings: DU-145, 48 h, read-out: Activity; method in brief: as §1
MCF7 = assay: Cytotoxicity against human MCF7 cells assessed as cell growth at 10 uM after 48 hrs relative to control; format: functional; settings: MCF7, 48 h, read-out: Activity; method in brief: as §1
MDA-MB-231 = assay: Cytotoxicity against human MDA-MB-231 cells assessed as cell growth at 10 uM after 48 hrs relative to control; format: functional; settings: MDA-MB-231, 48 h, read-out: Activity; method in brief: as §1
T47D = assay: Cytotoxicity against human T47D cells assessed as cell growth at 10 uM after 48 hrs relative to control; format: functional; settings: read-out: Activity; method in brief: as §2
K562 = assay: Cytotoxicity against human K562 cells after 48 hrs; format: functional; settings: K562, 48 h
MOLT-4 = assay: Cytotoxicity against human MOLT4 cells after 48 hrs; format: functional; settings: MOLT-4, 48 h
SR = assay: Cytotoxicity against human SR cells after 48 hrs; format: functional
Method in brief: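 Dose-dependent growth inhibition was assessed at the National Cancer Institute against its cancer cell line panel as a follow-up to the 10 micromolar single-dose screen.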

[2] = molecular target: T2, Proteasome Macropain subunit MB1 (Homo sapiens) (UniProt P28074)
T2 sequence (whole entry): T1 sequence (P28074 whole entry)

| SMILES | Ki [1] | growth at 10 µM (HL-60(TB)) | growth at 10 µM (A549) | growth at 10 µM (HOP-92) | growth at 10 µM (NCI-H460) | growth at 10 µM (COLO 205) | growth at 10 µM (HCT-15) | growth at 10 µM (HT-29) | growth at 10 µM (KM12) | growth at 10 µM (SF-268) | growth at 10 µM (SF-539) | growth at 10 µM (SNB-75) | growth at 10 µM (MDA-MB-435) | growth at 10 µM (OVCAR-8) | growth at 10 µM (NCI/ADR-RES) | growth at 10 µM (A498) | growth at 10 µM (SN12C) | growth at 10 µM (TK-10) | growth at 10 µM (UO-31) | growth at 10 µM (PC-3) | further results |
| --- | --- | --- | --- | --- | --- | --- | --- | --- | --- | --- | --- | --- | --- | --- | --- | --- | --- | --- | --- | --- | --- |
| COC(=O)[C@@H](NC(=O)N[C@H](C(=O)N[C@H]1CCCCNC(=O)/C=C/[C@H](Cc2c[nH]c3ccccc23)NC1=O)C(C)C)C(C)C | 1710 nM | 17.6% | 77.5% | 18% | 45.5% | 58.9% | 109% | 3.42% | 74.5% | 9.42% | -14.4% | -34% | -81.5% | 97.1% | 98.4% | 37.9% | 2.96% | 94.1% | 94.3% | 76.3% | growth at 10 µM (DU-145): 52%; growth at 10 µM (MCF7): 48.5%; growth at 10 µM (MDA-MB-231): 39%; growth at 10 µM (T47D): -9.26% |
| COC(=O)[C@@H](NC(=O)N[C@@H](Cc1ccccc1)C(=O)N[C@H]1CCCCNC(=O)/C=C/[C@H](C(C)C)NC1=O)C(C)C | 950 nM | 62.5% | 77.4% | 18.9% | 59.6% | 78.5% | 94.2% | 31.1% | 30.5% | 30% | 5.04% | -27.8% | -59.9% | 92.3% | 105% | 104% | 75.6% | 93.6% | 94.7% | 75% | growth at 10 µM (DU-145): 53.1%; growth at 10 µM (MCF7): 43.8%; growth at 10 µM (MDA-MB-231): 60.8%; growth at 10 µM (T47D): -3.59% |
| COC(=O)[C@@H](NC(=O)N[C@@H](Cc1ccccc1)C(=O)N[C@H]1CCCCNC(=O)/C=C/[C@H](Cc2ccccc2)NC1=O)C(C)C | 447 nM | 20.9% | 68.6% | 15.7% | 35.6% | 44.6% | 101% | 14.5% | 7.99% | 10.1% | -22.2% | -40.2% | -69.1% | 82% | 98.8% | 40.7% | 29.5% | 75% | 89.6% | 73.2% | GI50 (K562): 14600 nM; GI50 (MOLT-4): 3320 nM; GI50 (SR): 2780 nM; growth at 10 µM (DU-145): 46.1%; growth at 10 µM (MCF7): 37.4%; growth at 10 µM (MDA-MB-231): 23.2%; growth at 10 µM (T47D): 8.25%; Kin [2]: 0.000623 s⁻¹ |
| COC(=O)[C@@H](NC(=O)N[C@H](C(=O)N[C@H]1CCCCNC(=O)/C=C/[C@H](C(C)C)NC1=O)C(C)C)C(C)C | 2120 nM | 27.2% | 42.1% | -8.79% | 28.9% | 51.7% | 98.2% | 11.7% | 1.78% | -20.1% | -19.4% | -34.6% | -55.5% | 86.4% | 100% | 43.2% | 15.8% | 85.8% | 82.2% | 62% | GI50 (K562): 6120 nM; GI50 (MOLT-4): 4730 nM; GI50 (SR): 5130 nM; growth at 10 µM (DU-145): 42%; growth at 10 µM (MCF7): 42.8%; growth at 10 µM (MDA-MB-231): 24.4%; growth at 10 µM (T47D): -31.7% |
| COC(=O)[C@@H](NC(=O)N[C@@H](Cc1ccccc1)C(=O)N[C@H]1CCCCNC(=O)/C=C/[C@H](Cc2c[nH]c3ccccc23)NC1=O)C(C)C | 385 nM | 55.3% | 95.5% | 91.3% | 99.1% | 94% | 110% | 29.7% | 94.6% | 78.8% | 17.5% | 33% | 1.21% | 98.9% | 99.1% | 78.2% | 80.1% | 101% | 84% | 103% | GI50 (K562): 2940 nM; GI50 (MOLT-4): 599 nM; GI50 (SR): 453 nM; growth at 10 µM (DU-145): 95.1%; growth at 10 µM (MCF7): 40.3%; growth at 10 µM (MDA-MB-231): 79.1%; growth at 10 µM (T47D): 34.4% |
